# Assay results from ChEMBL document CHEMBL1139350, “Modulation of Wnt signaling through inhibition of secreted frizzled-related protein I (sFRP-1) with N-substituted piperidinyl diphenylsulfonyl sulfonamides” (J Med Chem, 2009).
# What was measured:
# Assay type in all cases: ADME, Microsome
# [1] = Metabolic stability in human liver microsomes assessed as half life
# Procedure, shortened: (§1)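 Stability in human or rat liver microsomes with compound at 1 µM, from DMSO solution.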
# [2] = Metabolic stability in rat liver microsomes assessed as half life; procedure, shortened: as §1
# [3] = Metabolic stability in human liver microsomes assessed as half life in presence of NADPH
# Procedure, shortened: (§2)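 Advanced stability in human or rat liver microsomes run with NADPH, with and without UDPGA, on compound from 1 µM DMSO solution.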
# [4] = Metabolic stability in rat liver microsomes assessed as half life in presence of NADPH; procedure, shortened: as §2
half-life [1] [min],half-life [2] [min],half-life [3] [min],half-life [4] [min],Compound
> 1,> 1,–,–,CC(C)(C)OC(=O)N1CCC[C@H]1C(=O)N1CCC(NS(=O)(=O)c2cc(S(=O)(=O)c3ccccc3)ccc2C(F)(F)F)CC1
> 2,> 3,–,–,CC(C)(C)NC(=O)N1CCC[C@H]1C(=O)N1CCC(NS(=O)(=O)c2cc(S(=O)(=O)c3ccccc3)ccc2C(F)(F)F)CC1

# More lines, now with the values behind:
Compound,half-life [1] [min],half-life [2] [min],half-life [3] [min],half-life [4] [min]
CC(C)(C)CC(=O)N1CCC[C@H]1C(=O)N1CCC(NS(=O)(=O)c2cc(S(=O)(=O)c3ccccc3)ccc2C(F)(F)F)CC1,> 1,> 3,–,–
O=S(=O)(NC1CCNCC1)c1cc(S(=O)(=O)c2ccccc2)ccc1C(F)(F)F,–,–,> 60,> 60
CC(C)(C)CCN1CCC[C@H]1C(=O)N1CCC(NS(=O)(=O)c2cc(S(=O)(=O)c3ccccc3)ccc2C(F)(F)F)CC1,> 5,> 8,–,–
